Laboratory results as given in publication PMC5817038 (Bioorganic & medicinal chemistry letters, 2018).
Where two headings read alike, the source gives them in different places. One block for each molecule: values may come before it.

Key:
[1] = tested on: HCT116 IDH1-R132H tumor xenografts; assay: Tissue distribution in athymic mice bearing IDH1-mutated HCT116 tumor xenografts; assay type: in vivo
Method in brief: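 Athymic mice bearing IDH1-mutated HCT116 xenografts received either the 131I- or the 18F-labelled test compound, in separate groups. Tissues were sampled from 0.5 to 4 h after injection. Uptake is given as %ID/g, or as %ID for liver plus intestines. Five animals per time point, mean ± SEM. WT-IDH1 tumour-bearing mice were also examined at 1–4 h.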

[2] = tested on: IDH1-mutated astrocytoma cell line (IMA); assay: Cell uptake of radiolabeled compounds, IDH1-mutated astrocytoma; assay type: cell-based; details: time course
Method in brief: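 Radioiodinated or 18F-labelled test compounds, prepared no-carrier-added, were incubated with IDH1-mutated cells and their isogenic WT-IDH1 counterparts. Uptake was followed over time, starting at 5 min, and compared between mutant and WT lines as uptake ratios. Each condition was run in three wells, reported as mean ± SEM, with significance by Student's t-test.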

[3] = tested on: HCT116 colorectal carcinoma cell line expressing heterozygous IDH1-R132H; assay: Cell uptake of radiolabeled compounds, IDH1-mutated HCT116 vs isogenic WT-IDH1; assay type: cell-based
Method in brief: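 Isogenic HCT116 lines expressing IDH1-R132H or wild-type IDH1 were incubated with the 125I-labelled iodo analogue or the 18F-labelled fluoro inhibitor, no-carrier-added, and cell-associated radioactivity was measured over time. Uptake ratio is mutant IDH1 over WT-IDH1 uptake. Three wells per point, mean ± SEM; Student's t-test, P < 0.05.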

IDH1-R132H = IDH1-R132H (Homo sapiens, UniProt O75874, R132H); assay type: biochemical
Sequence of IDH1-R132H (O75874 whole entry R132H): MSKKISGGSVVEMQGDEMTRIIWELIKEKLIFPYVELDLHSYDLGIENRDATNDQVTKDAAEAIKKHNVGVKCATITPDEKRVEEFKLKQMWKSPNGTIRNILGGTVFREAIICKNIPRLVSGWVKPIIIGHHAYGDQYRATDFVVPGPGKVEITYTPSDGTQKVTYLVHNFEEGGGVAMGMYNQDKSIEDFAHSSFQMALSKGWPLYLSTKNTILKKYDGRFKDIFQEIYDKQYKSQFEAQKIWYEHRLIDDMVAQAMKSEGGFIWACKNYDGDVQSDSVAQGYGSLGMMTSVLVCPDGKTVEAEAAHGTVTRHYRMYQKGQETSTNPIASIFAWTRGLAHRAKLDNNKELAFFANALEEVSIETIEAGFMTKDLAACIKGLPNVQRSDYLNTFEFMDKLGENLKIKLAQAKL

[4] = normal mice; cited from earlier work
wild-type IDH1 = details: read-out: IC50 against wild-type IDH1 (reported); literature value; cited from earlier work
[5] = tested on: IDH1-mutated glioma xenografts; details: cited from earlier work

- uptake and retention in brain ([1]; 0.5-4 h): very low
- tumor uptake ([1]; 0.5 h post injection): 0.84 ± 0.18 % ID/g
- blood activity ([1]; 30 min post injection): 0.88 ± 0.16 % ID/g
- peak tumor-to-muscle ratio (TMR) ([1]; 2 h): 2.5 ± 1.0
- peak tumor-to-blood ratio (TBR) ([1]; 4 h): 3.0 ± 1.3
- blood activity ([1]; 4 h post injection): ~ 0.1 % ID/g
- liver and intestines, share of injected dose ([1]; 4 h post injection): 87 ± 7 % ID
- tumor uptake ([1]; 4 h post injection): 0.33 ± 0.08 % ID/g
- stability against dehalogenation in vivo ([1]; mouse, in vivo): stable against dehalogenation in vivo
Compound: Cc1ccccc1C(C(=O)NC1CCCCC1)N(C(=O)Cn1ccnc1C)c1cccc([18F])c1 (stereo not shown) [[^18F]AGI-5198]
- uptake in IDH1-mutated vs WT-IDH1 cells [2]: higher only at 5 min but not thereafter
- uptake ratio IDH1-mutated/WT-IDH1 ([3]; HCT116, 5 min): about 1.6
- uptake ratio IDH1-mutated/WT-IDH1 ([3]; HCT116, 30 min, remaining at that level until 120 min): ~2.0

- enzyme inhibition (maximal) (IDH1-R132H; at 12.25 μM): 71.3 ± 5.3%
Compound: Cc1ccccc1C(C(=O)NC1CCCCC1)N(C(=O)CNc1ccc(F)nc1)c1cccc(F)c1 (stereo not shown) [compound 2]

Compound: Cc1ccccc1C(C(=O)NC1CCCC1)N(C(=O)Cn1cnc2ccccc21)c1cccc(F)c1 (stereo not shown) [ML-309]
- blood-brain-barrier (BBB) permeability [4]: lack of blood-brain-barrier (BBB) permeability

Compound: Cc1ccccc1C(C(=O)NC1CCCCC1)N(C(=O)Cn1ccnc1C)c1cccc(I)c1 (stereo not shown) [compound 1]
- enzyme inhibition (maximal) (IDH1-R132H; at 6.12 μM): 100%

- inhibition at 12.25 µM (IDH1-R132H; read-out: enzyme inhibition (maximal)): 100%
Compound: Cc1ccccc1C(C(=O)NC1CCCCC1)N(C(=O)Cn1ccnc1C)c1cccc(F)c1 (stereo not shown) [AGI-5198]
- IC50 (wild-type IDH1): > 100 µM
- D-2-HG production [5]: inhibit D-2-HG production
- anti-tumor effect [5]: anti-tumor effects
